Reference: ChEMBL document CHEMBL2074454, “Characterisation of human monocarboxylate transporter 4 substantiates its role in lactic acid efflux from skeletal muscle” (J Physiol, 2000)

T1: Monocarboxylate transporter 4 (Homo sapiens) (UniProt O15427)
T1 sequence (whole entry): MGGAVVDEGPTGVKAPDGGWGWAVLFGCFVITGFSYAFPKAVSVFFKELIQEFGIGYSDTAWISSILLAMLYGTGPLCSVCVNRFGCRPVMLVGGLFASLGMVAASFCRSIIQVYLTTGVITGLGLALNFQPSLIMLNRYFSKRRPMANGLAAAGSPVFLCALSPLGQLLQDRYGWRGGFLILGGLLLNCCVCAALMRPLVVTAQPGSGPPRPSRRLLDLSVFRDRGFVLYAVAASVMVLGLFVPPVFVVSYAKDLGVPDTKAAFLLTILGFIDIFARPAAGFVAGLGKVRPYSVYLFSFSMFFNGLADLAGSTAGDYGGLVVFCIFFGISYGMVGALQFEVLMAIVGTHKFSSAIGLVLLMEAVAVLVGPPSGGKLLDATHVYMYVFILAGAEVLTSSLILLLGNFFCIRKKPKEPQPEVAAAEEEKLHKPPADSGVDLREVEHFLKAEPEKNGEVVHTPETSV

T2: Monocarboxylate transporter 4 (Homo sapiens, UniProt O15427)
T2 sequence (O15427 whole entry): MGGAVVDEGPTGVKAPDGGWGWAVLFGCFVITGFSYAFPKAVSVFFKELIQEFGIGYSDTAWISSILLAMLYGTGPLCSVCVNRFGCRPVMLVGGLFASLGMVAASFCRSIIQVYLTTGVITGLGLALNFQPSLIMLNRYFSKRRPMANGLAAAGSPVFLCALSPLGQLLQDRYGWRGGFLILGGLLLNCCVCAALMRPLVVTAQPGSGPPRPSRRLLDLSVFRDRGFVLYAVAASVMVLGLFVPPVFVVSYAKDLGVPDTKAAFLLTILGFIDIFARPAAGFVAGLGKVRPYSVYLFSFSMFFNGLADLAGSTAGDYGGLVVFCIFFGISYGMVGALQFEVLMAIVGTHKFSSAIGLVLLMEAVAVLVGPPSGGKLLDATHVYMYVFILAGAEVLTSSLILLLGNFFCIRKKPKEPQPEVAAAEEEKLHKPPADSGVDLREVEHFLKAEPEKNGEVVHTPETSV

B1: Monocarboxylate transporter 4 (Homo sapiens), O15427 (protein)
chain: MGGAVVDEGPTGVKAPDGGWGWAVLFGCFVITGFSYAFPKAVSVFFKELIQEFGIGYSDTAWISSILLAMLYGTGPLCSVCVNRFGCRPVMLVGGLFASLGMVAASFCRSIIQVYLTTGVITGLGLALNFQPSLIMLNRYFSKRRPMANGLAAAGSPVFLCALSPLGQLLQDRYGWRGGFLILGGLLLNCCVCAALMRPLVVTAQPGSGPPRPSRRLLDLSVFRDRGFVLYAVAASVMVLGLFVPPVFVVSYAKDLGVPDTKAAFLLTILGFIDIFARPAAGFVAGLGKVRPYSVYLFSFSMFFNGLADLAGSTAGDYGGLVVFCIFFGISYGMVGALQFEVLMAIVGTHKFSSAIGLVLLMEAVAVLVGPPSGGKLLDATHVYMYVFILAGAEVLTSSLILLLGNFFCIRKKPKEPQPEVAAAEEEKLHKPPADSGVDLREVEHFLKAEPEKNGEVVHTPETSV

Key:
[1] = molecular target: T1, Monocarboxylate transporter 4 (Homo sapiens); assay: (§1) TP_TRANSPORTER: uptake in Xenopus laevis oocytes; assay type: functional, cell-based; settings: Oocyte
Procedure, shortened: (§2)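 Stage V–VI oocytes were injected with 12 ng MCT4 or MCT1 cRNA and kept in Barth's medium at 18°C. They were assayed 48–72 h later after loading with 5 μM BCECF-AM (30 min, room temperature, pH 7.4 buffer). Single oocytes were superfused with monocarboxylate Na salt (isosmotic NaCl replacement). Initial acidification rate came from a first-order fit, normalised to L-lactate on the same oocyte, then Michaelis–Menten regression.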

[2] = molecular target: T2, Monocarboxylate transporter 4; assay: TP_TRANSPORTER: inhibition of L-Lactate uptake (L-Lactate:30mM) in Xenopus laevis oocytes; assay type: functional, cell-based, Oocyte
Procedure, shortened: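 Human MCT4 cRNA (12 ng) injected into collagenase-treated stage V–VI oocytes, cultured 48–72 h at 18°C. Oocytes loaded with 5 μM BCECF-AM, 30 min, room temperature. Single oocyte superfused in uptake buffer pH 7.4 (NaCl isosmotically replaced). Inhibitor added simultaneously with 30 mM L-lactate at increasing concentrations. Initial acidification rate from first-order fit, as % of uninhibited rate. K0.5 from non-competitive fit, n=4–5 oocytes.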

[3] = substrate: COC(=O)[C@H](C)Cl; assay: as §1; assay type: functional, cell-based; settings: Oocyte; procedure, shortened: as §2
[4] = substrate: CCC(=O)C(=O)O; assay: as §1; assay type: functional, cell-based; settings: Oocyte; procedure, shortened: as §2
[5] = substrate: O=C(O)CCCl; assay: as §1; assay type: functional, cell-based; settings: Oocyte; procedure, shortened: as §2
[6] = substrate: CC(C)CC(=O)C(=O)O; assay: as §1; assay type: functional, cell-based; settings: Oocyte; procedure, shortened: as §2
[7] = substrate: CCC(O)C(=O)O; assay: as §1; assay type: functional, cell-based; settings: Oocyte; procedure, shortened: as §2
[8] = substrate: CC(O)C(=O)[O-].[Na+]; assay: as §1; assay type: functional, cell-based; settings: Oocyte; procedure, shortened: as §2

| Molecule | Activity [1] | IC50 [2] | other results |
| --- | --- | --- | --- |
| O=C(O)CCCO | is not a substrate [-] |  |  |
| O=CC(=O)O | is not a substrate [-] |  |  |
| O=C(CCc1ccc(O)cc1)c1c(O)cc(O)cc1O [PHLORETIN] |  | 41 µM |  |
| O=C[O-].[Na+] | is not a substrate [-] |  |  |
| p-Chloromercuribenzenesulfonate |  |  | IC50 ([2]; oocyte): 21 µM |
| N#C/C(=C\c1ccc(O)cc1)C(=O)O [alpha-CYANO-4-HYDROXYCINNAMIC ACID] |  | 991 µM |  |
| NC(=O)C(=O)O | is not a substrate [-] |  |  |
| O=C(O)O | is not a substrate [-] |  |  |
| O=C(O)c1cc([N+](=O)[O-])ccc1NCCCc1ccccc1 [5-NITRO-2-PHENYLPROPYLAMINOBENZOIC ACID [NPPB]] |  | 240 µM |  |
| CC(C)Cn1c(=O)n(C)c(=O)c2[nH]cnc21 [ISOBUTYLMETHYLXANTHINE] |  | 970 µM |  |
| O=C(O)C(=O)Cc1ccccc1 | is not a substrate [-] |  |  |
| B1 |  |  | Km [3]: 46 mM; Km [4]: 57 mM; Km [5]: 51 mM; Km [6]: 95 mM; Km [7]: 56 mM; Km [8]: 28 mM |
